High-throughput results from PubChem.
Hits are enriched below; roughly 2.2% of the tested compounds scored in any of these assays.
SIAE primary: human SIAE inhibition, primary screen | SIAE FP-Rh probe binding, fluorescence polarization | inhibition, % at 9.66 µM | 370,000 tested, 0.69% active | AID 1053197;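 active means inhibition above a cutoff: mean of compounds within the control limits plus 3 SD of those, cut at about 17% in these data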;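 further: 0% = plate median of compound wells and 100% = probe without SIAE protein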
HTRA1 inhibitor: HTRA1 (human) protease inhibition; Q92743; recombinant HTRA1, FP-rhodamine activity-based probe, fluorescence polarization; inhibition, % at 5.96 µM; 340,000 tested, 0.5% active; in the data active means inhibition above about 36%;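 further: 0% = enzyme with DMSO and 100% = wells lacking enzyme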
Target sequence (Q92743 whole entry, looked up): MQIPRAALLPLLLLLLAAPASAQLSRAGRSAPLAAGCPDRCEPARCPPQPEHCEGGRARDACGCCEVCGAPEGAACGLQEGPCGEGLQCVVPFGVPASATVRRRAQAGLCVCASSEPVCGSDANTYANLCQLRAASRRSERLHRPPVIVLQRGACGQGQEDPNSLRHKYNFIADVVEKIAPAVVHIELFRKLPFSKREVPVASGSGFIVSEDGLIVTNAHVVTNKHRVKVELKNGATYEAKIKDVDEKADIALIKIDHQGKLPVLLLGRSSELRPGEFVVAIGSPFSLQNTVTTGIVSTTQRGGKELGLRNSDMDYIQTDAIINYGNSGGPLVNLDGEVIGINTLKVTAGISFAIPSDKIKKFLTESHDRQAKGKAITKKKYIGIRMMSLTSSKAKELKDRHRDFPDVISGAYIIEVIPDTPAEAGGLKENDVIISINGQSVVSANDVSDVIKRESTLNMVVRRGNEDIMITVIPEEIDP
TCR-CD3 inh: inhibitors of human TCR-CD3 interaction. TAMRA-labeled TCR probe fluorescence, biochemical. inhibition, % at 9.4 µM. 360,000 tested, 0.37% active. AID 651800;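 further: recombinant mutant TCR 2C K166C tagged with TAMRA read by polarization; 0% = receptor in buffer alone and 100% = receptor with positive control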
LEDGF integ inh: blocks HIV-1 LEDGF/p75-dependent DNA integration | TR-FRET IN-LEDGF/p75 DNA integration, Eu/Cy5 | 370,000 tested, 0.64% active | AID 743269 | inhibition, % at 3.7 µM;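 active means inhibition above the screen-wide mean plus 3 SD, cut at about 13% in these data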;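 further: signal is the Cy5 over europium emission ratio at 671 and 618 nm; 0% = plate median of compound wells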
mABHD4 FP: inhibits mouse alpha/beta hydrolase domain 4; Q8VD66; purified mABHD4, FP-Rh probe fluorescence polarization; inhibition, % at 8.92 µM; 370,000 tested, 0.54% active; AID 720543;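 active means inhibition exceeding the mean over every tested compound plus 3 SD, cut at about 30% in these data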;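 further: 0% = plate median of compound wells and 100% = S159A mutant with DMSO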
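Assay system: mouse ABHD4 enzyme, wild type / Also added: fluorescent activity-based probe FP-Rh / Doses: single nominal dose of 8.92 µM, 0.89% DMSO final / Timing: 45 min compound pre-incubation plus 60 min probe step, 25 °C / Signal: FP readout, ex 525 nm / em 598 nm / Control set: S159A mutant/DMSO as 100%, compound-well median as 0%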
TDP2 inh: TDP2 (human) inhibition, absorbance primary screen; O95551; 370,000 tested, 0.34% active; inhibition, % at 12.8 µM; recombinant TDP2, T5PNP hydrolysis, p-nitrophenol absorbance 415 nm;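 active means inhibition above the mean of all tested compounds plus 3 SD, set per campaign, cut at about 25% in these data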;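 further: 0% = DMSO with enzyme and 100% = buffer with substrate but no TDP2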
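System – recombinant human TDP2 · Quantity – TDP2 enzyme at 120 nM final · Doses – single concentration, 12.8 µM nominal, with 1% DMSO · Incubation – 2 h at 37 °C · Measured by – epi absorbance of p-nitrophenol freed from T5PNP by hydrolysis · Read-out – % inhibition relative to enzyme-containing and enzyme-free wells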
BSA TAMRA ctr: interferes with TAMRA-BSA probe, flagging TCR-CD3 hits; shares compounds with TCR-CD3 inh; TAMRA-labeled BSA probe fluorescence counterscreen; inhibition, % at 9.4 µM; 1,200 tested, 10% active; AID 652035; in the data active means inhibition above about 23%;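 further: 0% = buffer low control and 100% = reference high control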
TCR-CD3 inh conf: TCR-CD3 interaction inhibition, confirmation. shares compounds with TCR-CD3 inh. 1,200 tested, 48% active. TAMRA-labeled TCR probe fluorescence binding assay. inhibition, % at 9.4 µM
ABHD4 confirm: ABHD4 (mouse) inhibition, FP confirmation; shares compounds with mABHD4 FP; purified mABHD4, FP-Rh probe fluorescence polarization; inhibition, % at 8.92 µM; 1,800 tested, 55% active; AID 720658;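 active means mean inhibition across replicates above the hit cutoff set in the primary screen, cut at about 30% in these data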;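 further: 0% = wild-type ABHD4 with DMSO and 100% = catalytically dead S159A mutant with DMSO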
* = called active by the depositor; · = no result given. Unless noted, no stated cut-off is given here; in the data, active means inhibition above about 19%; inactive means the rest.

SMILES	SIAE primary	HTRA1 inhibitor	TCR-CD3 inh	LEDGF integ inh	mABHD4 FP	TDP2 inh	BSA TAMRA ctr	TCR-CD3 inh conf	others
COc1ccccc1C(=O)NNC(=S)NC(=O)c1ccco1	6	4	21*	5	2	-3	-9	14
CCCCOc1ncnc2c1[nH]c1ccc(OCC)cc12	4	-2	7	-1	-3	3	·	·
CS(=O)(=O)c1ccc2nc(NC(=O)c3ccccc3)sc2c1	1	-5	-3	0	-1	9	·	·
COc1cc(Br)cc2cc(C(=O)N3CCN(C(=O)c4ccco4)CC3)c(=O)oc12	7	6	20*	2	1	6	3	19*
Cc1ccc2c(c1)C1CS(=O)(=O)N(Cc3ccccc3)CN1C2 (configuration not stated)	-5	·	·	3	-2	10	·	·
Nc1ncnc2c1CN(Cc1ccccc1)CC2	5	-3	77*	-2	72*	-4	4	4	ABHD4 confirm=-7
COC(=O)CC1(C(=O)OC)Nc2cc(Cl)c(Cl)cc2S(=O)(=O)N1O (configuration not stated)	-16	0	38*	5	-2	-3	0	29*
N=C1/C(=C/c2ccco2)C(=O)N=C2SC(CC(=O)N3CCCC3)=NN12	-7	0	2	13	-3	1	·	·
C[C@@H]1CN([C@H](C)CO)C(=O)c2cc(NC(=O)Nc3cccc4ccccc34)ccc2O[C@H]1CN(C)Cc1ccc(C(F)(F)F)cc1	-66	-51	25*	1	-25	1	-2	4
O=[N+]([O-])c1cc(Br)c(O)c(/C=N/Nc2nnnn2-c2cccc3ccccc23)c1	16	24	20*	4	39*	-5	-15	41*	ABHD4 confirm=65*
C/C(=N\NC(=O)CCc1ccccc1)C1C(=O)c2ccccc2C1=O	3	13	19*	-2	20	-23	-6	5
C=C(C)[C@@H]1CC2=C(OC)C(CC=C(C)C)(CC=C(C)C)C(=O)C(C(=O)c3ccccc3)=C2O1	-3	·	·	1	-10	-9	·	·
CS(=O)(=O)Nc1ccc(-c2n[nH]c(=S)n2-c2ccccc2)cc1	-5	-5	37*	0	6	-1	3	0
Nc1ccc(-c2c3ccc(=O)cc-3oc3cc(O)ccc23)cc1C(=O)O	13	28	38*	4	30*	-15	49*	34*	ABHD4 confirm=40*
O=C(O)CCCCCn1c(SCC(=O)c2ccc(O)c(O)c2)nc2ccsc2c1=O	13	9	25*	6	34*	-5	-6	25*	ABHD4 confirm=36*
COc1ccc(CCNC(=O)c2c(N)[nH]c(C(=O)c3ccccc3)c2-c2ccc(N(C)C)cc2)cc1	-7	·	·	1	9	-10	·	·
OCCN1CCN(c2ncnc3c2ncn3[C@H]2CN(Cc3ccc(Cl)cc3)C[C@@H](CO)O2)CC1	3	·	4	-2	-1	14	·	·
CCN1CCN(Cc2ccc(NC(=O)c3ccc(C)c(NC(=O)c4cc(-c5ccc(Br)cc5)n[nH]4)c3)cc2C(F)(F)F)CC1	-57	-100	26*	1	-35	-11	8	8
CCN(CC)C(=O)CC[C@H]1CC[C@]2(CCCN(S(C)(=O)=O)C2)O1	2	·	·	-4	4	8	·	·
O=C(CCN1C(=O)/C(=C/c2ccccc2)SC1=S)NC1CCS(=O)(=O)C1 (configuration not stated)	5	-1	4	1	-4	2	·	·
CC(=O)c1ccc(NC(=O)COC(=O)c2c3c(nc4ccccc24)/C(=C\c2cccs2)CCC3)cc1	-104	-87	65*	0	-42	4	22	40*
CCc1nc2ccc(C(=O)N(C)C(C)C)cn2c1N(CC)Cc1cccc(Br)c1	6	·	1	1	-1	-1	·	·
O=c1c(CO)cc(CO)cc(CO)c1O	6	11	31*	-4	0	-3	-1	22*
CCOc1ccc(-n2c(COc3ccccc3)nnc2SCc2nc3ccccc3[nH]2)cc1	1	·	·	-2	-2	-6	·	·
COC(=O)C1=C(C)N(Cc2ccccc2C(F)(F)F)C(=NCc2ccc(OC)cc2)NC1c1ccc(Cl)cc1 (configuration not stated)	-4	·	3	-3	19	-2	·	·
SMILES	SIAE primary	HTRA1 inhibitor	TCR-CD3 inh	LEDGF integ inh	mABHD4 FP	TDP2 inh	BSA TAMRA ctr	TCR-CD3 inh conf	others
Cc1ccc(NC(=O)C2CC3CCC2C3)c(Br)c1 (configuration not stated)	-3	-1	-10	1	-5	-32	·	·
Nc1c(C(=O)N/N=C/c2cccnc2)oc2nc(-c3ccccc3)cc(-c3ccco3)c12	7	·	12	5	4	-4	·	·
c1cc(-c2ccoc2)n2ccnc2c1	15	·	25*	11	50*	1	19	16	ABHD4 confirm=14
Cc1ccc(Nc2cc(C)nn2-c2nc(C)cc(C)n2)cc1	-1	9	2	9	1	-15	·	·
CCOC(=O)CC[C@H]1CC[C@]2(CCCN(C(=O)C(C)(C)C)C2)O1	2	·	·	2	0	-2	·	·
CCN(CC)C(=O)CSc1nnc(-c2cccs2)o1	-4	·	·	0	8	6	·	·
C[C@H]1C(c2ccccc2F)O[C@]2(C[C@H](O)c3c(ccc4ccccc34)O2)C[C@@H]1O (some centres not stated)	-8	·	·	2	-2	1	·	·
COc1cccc(NC(=O)CN(C)C(=O)/C=C/c2cn(-c3ccccc3)nc2-c2ccc(C)cc2)c1	-122	-114	36*	-3	-95	-3	32*	63*
COc1ccc(-c2cnnn2-c2ccc(NC(=O)c3ccc(S(=O)(=O)N4CCCCC4)cc3)cc2)cc1OC	-82	-53	19*	1	-77	-6	7	23*
O=C(Nc1cccc(Cl)c1)OC1CCC12CCC(c1ccccc1)CC2 (configuration not stated)	-16	·	·	4	-27	5	·	·
O=S1(=O)CC(N2CCC(c3ccccc3)CC2)CN1Cc1cn(Cc2ccc(C(F)(F)F)cc2)nn1 (configuration not stated)	0	·	0	0	0	1	·	·
CCN(CC(=O)Nc1c(F)cccc1F)C(=O)/C=C/c1ccc2ccccc2n1	1	2	30*	10	-4	-7	5	34*
